# Compound activity as filed in PubChem BioAssay.
# NOD2 RIPK2 PPI = NOD2-RIPK2 binding disruptors in cells, primary screen, fluorescence, CHO cells, BLA complementation. Receptor-interacting serine/threonine-protein kinase 2 (Homo sapiens), O43353. CCF4 ratio. inhibition, % at 4.98 µM. hit rate 0.38% among 360,000; in the data active = inhibition above about 21%;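 note: 0% = vehicle only and 100% = reference blocker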
# Hsp70 act = Hsp70 transcriptional activators, primary screen, cell-based, HeLa, Hsp70 promoter luciferase, luminescence, 10 µM | HeLa Hsp70 promoter luciferase reporter; scaled: vehicle 0, proteasome-inhibitor control 100% | AID 1203, 2008 | hit rate 0.04% among 200,000 | activation, % at 10 µM;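 active = activation above the mean across all tested compounds plus 3 SD, cutoff set per campaign, cut at about 5.5% in these data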;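 note: 100% = MG132 at 30 µM as the positive control and 0% = DMSO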
# bCat nuc transl = modulators of beta-catenin nuclear translocation, primary screen, imaging, HeLa cells, immunofluorescence, high-content. hit rate 0.3% among 190,000. nuclear translocation activity, % at 5 µM. AID 1665, 2009;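 active = nuclear translocation activity above 50% at 5 µM, with a well cell count of 50 or more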;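 note: per-cell ratio of nuclear to cytoplasmic median beta-catenin stain intensity; plate controls were DMSO negative control for no effect and GSK-3 inhibitor IX positive control for full effect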
#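 Read-out: Nuclear/cytoplasmic beta-catenin signal ratio, % activation | Assay system: Human HeLa cell line | Times: 24 h compound exposure at 37°C, 5% CO2 | Signal: Fluorescence imaging of beta-catenin antibody stain plus DAPI | Dosing: 5 µM primary, 0.02–20 µM confirmation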
# MT stabilizer = microtubule stabilizers in HeLa cells, primary screen, imaging, high-content imaging; HeLa tubulin immunostaining HCS, 24 h; share of cells brighter than vehicle mean+2SD; hit rate 0.83% among 200,000; AID 2205, 2009; % tubulin-high responders, % at 10 µM;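 active = plate Z-score above 3 for both tubulin-high and condensed-nucleus cell shares, with cell loss under 80%, at 10 µM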;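 note: anti alpha tubulin signal scored within the nucleus-defined area of each cell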
# TLR9-MyD88 block = inhibitors of TLR9-MyD88 association in cells, primary screen, cell-based, CHO, BLA complementation, fluorescence; AID 504734, 2011; CCF4 FRET ratio; inhibition, % at 4.98 µM; Toll-like receptor 9 (Homo sapiens) + Myeloid differentiation primary response protein …; hit rate 0.21% among 340,000;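 active = inhibition above the mean over all tested compounds plus 3 SD, cut at about 21% in these data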;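 note: 0% = DMSO only wells and 100% = clavulanate BLA inhibitor control wells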
# TLR4 MyD88 comp = inhibitors of TLR4-MyD88 association in cells, primary screen, cell-based, HeLa CL3-4, BLA complementation, FRET ratio; HeLa CL3-4 TLR4/MyD88 BLA complementation; inhibition, % at 8.4 µM; hit rate 0.18% among 200,000; AID 861, 2007; in the data active = inhibition above about 25%;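 note: 0% = vehicle and 100% = reference inhibitor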
# NOD2 RIPK2 conf = NOD2-RIPK2 binding disruptors, retest, confirmation, fluorescence, CHO cells, BLA complementation, triplicate. shares compounds with NOD2 RIPK2 PPI. CCF4 FRET. inhibition, % at 4.98 µM. hit rate 70% among 1,200. AID 624370, 2012;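 active = mean inhibition across replicates above a set limit taken from the earlier primary screen, cut at about 21% in these data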;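 note: 0% = DMSO-only wells and the high end = clavulanate BLA-blocked wells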
# BLA counter = hits BLA reporter in NOD2-RIPK2 inhibitor counterscreen; shares compounds with NOD2 RIPK2 PPI; hit rate 57% among 1,200; AID 624371; CHO BLA reporter, CCF4 FRET ratio; inhibition, % at 4.98 µM;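 active = mean inhibition above the low-control mean inhibition plus three low-control SD, cut at about 11% in these data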;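 note: 0% = DMSO only wells and 100% = clavulanate high control wells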
# An asterisk follows results filed as active; · = not tested or not shown. A selection: hits, their analogues and other compounds. The true share with any hit is near 1%.
SMILES,NOD2 RIPK2 PPI,Hsp70 act,bCat nuc transl,MT stabilizer,TLR9-MyD88 block,TLR4 MyD88 comp,NOD2 RIPK2 conf,BLA counter
O=C(NC1CCCCC1)C(C1CC1)n1c(=O)c(-c2cc3ccccc3[nH]2)nc2ccccc21 (stereo unspecified),44*,·,·,·,·,·,38*,64*
COC(=O)C[C@@H]1C=C[C@@H](NC(=O)NC2CCCC2)[C@@H](CO)O1,-3,·,·,·,·,·,·,·
CC(Sc1nnc2ccccn12)C(=O)Nc1ncc(Cl)cc1Cl (stereo unspecified),6,0,-2,3,1,12,·,·
CC(OC(=O)c1ccc(S(C)(=O)=O)c([N+](=O)[O-])c1)C(=O)NC1C2CC3CC(C2)CC1C3 (stereo unspecified),25*,·,·,·,·,·,65*,8
O=C(c1cc(N2C(=O)C3C4CCC(C4)C3C2=O)ccc1Cl)N1CCN(c2ccccc2F)CC1 (stereo unspecified),10,0,-1,2,-8,5,·,·
COc1ccc(C(C)=O)cc1CSc1nc2ccccc2c(=O)n1-c1ccccc1,-6,0,2,9,14,-10,·,·
O=C(Nc1ccc2c(c1)CCO2)Nc1nnc([C@H]2C[C@H](O)[C@@H](CO)O2)s1,9,·,·,·,·,·,·,·
CCCCCNC(=O)C(c1ccnc2ccccc12)n1c(=O)c(-c2cc3ccccc3[nH]2)nc2ccccc21 (stereo unspecified),51*,·,·,·,·,·,46*,67*
COc1cc2ccc(=O)oc2cc1O,30*,·,·,·,-9,·,21,39*
COc1ccc2ccccc2c1-c1sc(Nc2ccccc2)n[n+]1-c1ccc(F)cc1,32*,·,·,·,8,·,20,3
CC1CCCCCCC1OC(=O)c1ccccc1C(=O)O (stereo unspecified),-3,·,·,·,2,·,·,·
Cc1c(NC(=S)NC(NC(=O)C(C)(C)C)C(Cl)(Cl)Cl)c(=O)n(-c2ccccc2)n1C (stereo unspecified),25*,0,1,6,-1,-18,1,-1
C=C1C(=O)OC2CC1C(O)CC(C)=CCCC(C)=CC(O)CC2C (stereo unspecified),23*,·,·,·,1,·,19,13*
C/C(=N\Nc1ccc([N+](=O)[O-])cc1)c1ccc(N)cc1,20,0,2,2,10,10,·,·
O=C(c1ccco1)N1CCN(CC(=O)N2CCCc3c2c(=O)oc2ccc(O)cc32)CC1,·,0,-1,4,·,-7,·,·
COc1ccc(-c2[nH]ncc2CN2CCCC(C(=O)c3cccc(OC)c3)C2)cc1 (stereo unspecified),-9,0,-1,3,4,-1,·,·
CC1(C)OC(=O)C2=C(C[C@@H](CCC(F)(F)F)O[C@H]2c2ccc(F)cc2)O1,2,·,·,·,·,·,·,·
COc1ccc(NC(=O)Cn2ncc(Cl)c(Cl)c2=O)cc1S(=O)(=O)N1CCOCC1,-17,0,-1,6,-4,0,·,·
Cc1[nH]nc(-c2cccnc2)c1N=NN(C)C,37*,·,·,·,15,·,19,-1
Cc1ccccc1NC(=O)C1C2CC/C=C\CCC21 (stereo unspecified),27*,0,-2,3,-5,-15,0,-2
O=C(NCCCN1CCOCC1)C(c1ccccc1)c1ccccc1,2,·,·,·,-5,·,·,·
COc1ccc(CCC(=O)OCC(=O)NCc2ccccc2)cc1,-8,·,·,·,-12,·,·,·
CCCC(/C=C/c1ccc(OC(C)=O)cc1)=C1/c2ccccc2C(=O)N1c1ccccc1,25*,·,·,·,13,·,20,28*
Cc1ccc(S(=O)(=O)c2ccc([N+](=O)[O-])cn2)cc1,70*,·,·,·,-5,·,54*,-3
Cc1n[nH]c(=O)n1-c1ccc(OCc2ccccc2)cc1,-12,0,2,1,4,-16,·,·
SMILES,NOD2 RIPK2 PPI,Hsp70 act,bCat nuc transl,MT stabilizer,TLR9-MyD88 block,TLR4 MyD88 comp,NOD2 RIPK2 conf,BLA counter
CCN(CC)S(=O)(=O)c1cc(NC(=O)Cn2ncc(Cl)c(Cl)c2=O)ccc1C,22*,·,-1,·,19,·,35*,9
Cc1cc(S(=O)(=O)c2ccc(Cl)cc2)nc(S(=O)(=O)c2ccc(Cl)cc2)c1C#N,50*,·,·,·,16,·,68*,18*
CNC(=O)c1nnsc1S(=O)(=O)c1ccc(Cl)cc1,85*,0,-1,3,41*,13,80*,9
Nc1c(C(=O)Nc2ccccc2)sc2nc(-c3ccco3)ccc12,2,0,-2,3,16,0,·,·
O=C(CCc1nnc2ccc(NCc3ccco3)nn12)Nc1ccccc1F,6,·,·,·,-2,·,·,·
COc1ccc(OC)c(CN2C(=O)CN(S(C)(=O)=O)CC2(C)C(=O)Nc2c(C)cccc2C)c1 (stereo unspecified),-6,·,·,·,·,·,·,·
Cc1ccc(NN2C(=O)C=C(c3ccc(Cl)cc3)C2=O)cc1,51*,0,·,1,15,2,82*,11*
Cc1cc(SC#N)cc(C)c1NC(=O)CCl,31*,0,0,8,10,13,28*,-1
C[C@@H](CO)NC(=O)c1nc[nH]c1C(=O)N[C@H](C)c1ccccc1,-5,·,·,·,3,·,·,·
COc1ccc(C2CC(c3c(O)cc(C)oc3=O)=NCCS2)c(OC)c1 (stereo unspecified),23*,0,110*,10,16,10,15,4
CN1/C(=C\C(=O)CSc2nnc(NCc3ccccc3)s2)C(C)(C)c2ccccc21,1,0,7,4,-4,0,·,·
O=c1[nH]c2cc3c(cc2cc1CN(CCCO)Cc1nnnn1Cc1ccc(F)cc1)OCO3,26*,0,-1,6,8,3,-3,2
COc1ccccc1C1C=C(c2ccc(Cl)cc2)Nc2nc(NS(C)(=O)=O)nn21 (stereo unspecified),·,0,0,1,·,5,·,·
Cc1cc(Br)ccc1NC(=O)CNC(=O)Cn1ncc(Cl)c(Cl)c1=O,25*,0,-2,3,5,-3,36*,4
CC(C)(C)NC(=O)C(c1ccc(-c2ccccc2)cc1)n1c(=O)c(-c2cc3ccccc3[nH]2)nc2ccccc21 (stereo unspecified),40*,·,·,·,·,·,34*,63*
C=C1C(=O)[C@]23C[C@H]1CC[C@H]2[C@]1(C)[C@@H](OC(C)=O)CC[C@@](C)(C(=O)OC)[C@H]1C[C@@H]3OC(C)=O,59*,·,·,·,·,·,56*,5
